According to ChEMBL document CHEMBL1629686, “Substrate selectivity and a novel role in inhibitor discrimination by residue 237 in the KPC-2 beta-lactamase” (Antimicrob Agents Chemother, 2010):
Converted amounts (≈) assume the structure as drawn.

What was measured:
Escherichia coli [1] = assay: Antimicrobial activity against Escherichia coli DH10B harboring beta-lactamase KPC-2 T237F mutant by agar dilution method in presence of beta-lactamase inhibitor Tazobactam; format: functional; conditions: K-12 DH10B
How it was run: (§1)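 LB agar dilution MICs by CLSI criteria, inoculated with a Steers replicator. […] Strains were E. coli DH10B with or without pBC SK(+) carrying wild-type blaKPC-2 or a position 237 variant.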

Escherichia coli [2] = assay: Antimicrobial activity against Escherichia coli DH10B harboring beta-lactamase KPC-2 T237L mutant by agar dilution method in presence of beta-lactamase inhibitor Tazobactam; format: functional; conditions: K-12 DH10B; how it was run: as §1
Escherichia coli [3] = assay: Antimicrobial activity against Escherichia coli DH10B harboring beta-lactamase KPC-2 T237G mutant by agar dilution method in presence of beta-lactamase inhibitor Tazobactam; format: functional; conditions: K-12 DH10B; how it was run: as §1
Escherichia coli [4] = assay: Antimicrobial activity against Escherichia coli DH10B harboring beta-lactamase KPC-2 T237V mutant by agar dilution method in presence of beta-lactamase inhibitor Tazobactam; format: functional; conditions: K-12 DH10B; how it was run: as §1
Klebsiella pneumoniae [5] = assay: Activity of Klebsiella pneumoniae 1534 beta-lactamase KPC-2 T237S mutant by spectrophotometric analysis
How it was run: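 Purified KPC-2 variant enzymes (periplasmic lysate from E. coli, preparative isoelectric focusing). Hydrolysis followed by diode-array spectrophotometry in 10 mM PBS, pH 7.4, room temperature. Enzyme at 10 nM with substrate in molar excess for pseudo-first-order conditions. Vmax and Km came from a nonlinear least-squares Michaelis-Menten fit.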

Klebsiella pneumoniae [6] = assay: Antimicrobial activity against Klebsiella pneumoniae 1534 expressing beta-lactamase KPC-2 by agar dilution method in presence of beta-lactamase inhibitor Tazobactam; format: functional
How it was run: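 LB agar dilution MIC following CLSI criteria, inoculated with a Steers replicator. Tested as piperacillin-tazobactam at a fixed 8:1 ratio.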

Escherichia coli [7] = assay: Antimicrobial activity against Escherichia coli DH10B harboring beta-lactamase KPC-2 T237R mutant by agar dilution method in presence of beta-lactamase inhibitor Tazobactam; format: functional; conditions: K-12 DH10B; how it was run: as §1
Escherichia coli [8] = assay: Antimicrobial activity against Escherichia coli DH10B by agar dilution method in presence of beta-lactamase inhibitor Tazobactam; format: functional; conditions: K-12 DH10B; how it was run: as §1
Escherichia coli [9] = assay: Antimicrobial activity against Escherichia coli DH10B harboring beta-lactamase KPC-2 T237M mutant by agar dilution method in presence of beta-lactamase inhibitor Tazobactam; format: functional; conditions: K-12 DH10B; how it was run: as §1
Escherichia coli [10] = assay: Antimicrobial activity against Escherichia coli DH10B harboring beta-lactamase KPC-2 T237C mutant by agar dilution method in presence of beta-lactamase inhibitor Tazobactam; format: functional; conditions: K-12 DH10B; how it was run: as §1
Escherichia coli [11] = assay: Antimicrobial activity against Escherichia coli DH10B harboring beta-lactamase KPC-2 T237P mutant by agar dilution method in presence of beta-lactamase inhibitor Tazobactam; format: functional; conditions: K-12 DH10B; how it was run: as §1
Escherichia coli [12] = assay: Antimicrobial activity against Escherichia coli DH10B harboring beta-lactamase KPC-2 T237D mutant by agar dilution method in presence of beta-lactamase inhibitor Tazobactam; format: functional; conditions: K-12 DH10B; how it was run: as §1
Escherichia coli [13] = assay: Antimicrobial activity against Escherichia coli DH10B harboring beta-lactamase KPC-2 T237Y mutant by agar dilution method in presence of beta-lactamase inhibitor Tazobactam; format: functional; conditions: K-12 DH10B; how it was run: as §1
Escherichia coli [14] = assay: Antimicrobial activity against Escherichia coli DH10B harboring beta-lactamase KPC-2 T237W mutant by agar dilution method in presence of beta-lactamase inhibitor clavulanic acid; format: functional; conditions: K-12 DH10B
How it was run: (§2)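 LB agar dilution MICs per CLSI criteria, inoculated with a Steers replicator. […] Strains: E. coli DH10B alone, DH10B carrying empty pBC SK(+), or DH10B carrying pBC SK(+)-blaKPC-2 position 237 variants made by site-saturation mutagenesis and confirmed by sequencing. Plasmid selection used 20 mg/liter chloramphenicol.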

Escherichia coli [15] = assay: Antimicrobial activity against Escherichia coli DH10B harboring beta-lactamase KPC-2 T237I mutant by agar dilution method in presence of beta-lactamase inhibitor clavulanic acid; format: functional; conditions: K-12 DH10B
How it was run: (§3)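 LB agar dilution MICs by CLSI criteria, applied with a Steers replicator. […] Hosts were E. coli DH10B carrying pBC SK(+) with wild-type blaKPC-2 or a position 237 variant.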

Escherichia coli [16] = assay: Antimicrobial activity against Escherichia coli DH10B harboring beta-lactamase KPC-2 T237F mutant by agar dilution method in presence of beta-lactamase inhibitor Sulbactam; format: functional; conditions: K-12 DH10B; how it was run: as §3
Escherichia coli [17] = assay: Antimicrobial activity against Escherichia coli DH10B harboring beta-lactamase KPC-2 T237P mutant by agar dilution method in presence of beta-lactamase inhibitor Sulbactam; format: functional; conditions: K-12 DH10B; how it was run: as §2
Escherichia coli [18] = assay: Antimicrobial activity against Escherichia coli DH10B harboring beta-lactamase KPC-2 T237H mutant by agar dilution method in presence of beta-lactamase inhibitor clavulanic acid; format: functional; conditions: K-12 DH10B; how it was run: as §3
Escherichia coli [19] = assay: Antimicrobial activity against Escherichia coli DH10B harboring beta-lactamase KPC-2 T237L mutant by agar dilution method in presence of beta-lactamase inhibitor clavulanic acid; format: functional; conditions: K-12 DH10B; how it was run: as §3
Escherichia coli [20] = assay: Antimicrobial activity against Escherichia coli DH10B harboring beta-lactamase KPC-2 T237V mutant by agar dilution method in presence of beta-lactamase inhibitor clavulanic acid; format: functional; conditions: K-12 DH10B; how it was run: as §3
Escherichia coli [21] = assay: Antimicrobial activity against Escherichia coli DH10B harboring beta-lactamase KPC-2 T237Q mutant by agar dilution method in presence of beta-lactamase inhibitor clavulanic acid; format: functional; conditions: K-12 DH10B; how it was run: as §3
Escherichia coli [22] = assay: Antimicrobial activity against Escherichia coli DH10B harboring beta-lactamase KPC-2 T237N mutant by agar dilution method in presence of beta-lactamase inhibitor Sulbactam; format: functional; conditions: K-12 DH10B; how it was run: as §3
Escherichia coli [23] = assay: Antimicrobial activity against Escherichia coli DH10B harboring beta-lactamase KPC-2 T237A mutant by agar dilution method in presence of beta-lactamase inhibitor clavulanic acid; format: functional; conditions: K-12 DH10B; how it was run: as §3
Escherichia coli [24] = assay: Antimicrobial activity against Escherichia coli DH10B harboring beta-lactamase KPC-2 T237S mutant by agar dilution method in presence of beta-lactamase inhibitor clavulanic acid; format: functional; conditions: K-12 DH10B; how it was run: as §3
Escherichia coli [25] = assay: Antimicrobial activity against Escherichia coli DH10B harboring beta-lactamase KPC-2 T237H mutant by agar dilution method in presence of beta-lactamase inhibitor Sulbactam; format: functional; conditions: K-12 DH10B; how it was run: as §3
Escherichia coli [26] = assay: Antimicrobial activity against Escherichia coli DH10B harboring beta-lactamase KPC-2 T237A mutant by agar dilution method in presence of beta-lactamase inhibitor Sulbactam; format: functional; conditions: K-12 DH10B; how it was run: as §3
Escherichia coli [27] = assay: Antimicrobial activity against Escherichia coli DH10B harboring beta-lactamase KPC-2 T237V mutant by agar dilution method in presence of beta-lactamase inhibitor Sulbactam; format: functional; conditions: K-12 DH10B; how it was run: as §3
Klebsiella pneumoniae [28] = assay: microbe, parasite or virus in culture; conditions: 1534
Klebsiella pneumoniae [29] = assay: microbe, parasite or virus in culture; conditions: 1534; remark: listed apart in the source
Escherichia coli [30] = assay: Antimicrobial activity against Escherichia coli DH10B harboring plasmid pBR322-catI carrying beta-lactamase KPC-2 by agar dilution method in presence of beta-lactamase inhibitor Sulbactam; format: functional; conditions: K-12 DH10B
Escherichia coli [31] = assay: Antimicrobial activity against Escherichia coli DH10B harboring beta-lactamase KPC-2 T237K mutant by agar dilution method in presence of beta-lactamase inhibitor Sulbactam; format: functional; conditions: K-12 DH10B; how it was run: as §3
Escherichia coli [32] = assay: Antimicrobial activity against Escherichia coli DH10B harboring plasmid pBC SK(+) carrying wild type beta-lactamase KPC-2 by agar dilution method in presence of beta-lactamase inhibitor clavulanic acid; format: functional; conditions: K-12 DH10B; how it was run: as §3
Escherichia coli [33] = assay: Antimicrobial activity against Escherichia coli DH10B harboring beta-lactamase KPC-2 T237W mutant by agar dilution method in presence of beta-lactamase inhibitor Sulbactam; format: functional; conditions: K-12 DH10B; how it was run: as §3
Escherichia coli [34] = assay: Antimicrobial activity against Escherichia coli DH10B harboring beta-lactamase KPC-2 T237D mutant by agar dilution method in presence of beta-lactamase inhibitor Sulbactam; format: functional; conditions: K-12 DH10B; how it was run: as §3

CCN1CCN(C(=O)N[C@@H](C(=O)N[C@@H]2C(=O)N3[C@@H]2SC(C)(C)[C@@H]3C(=O)O)c2ccccc2)C(=O)C1=O [PIPERACILLIN]
MIC (Escherichia coli [1]): 0.5 µg/mL | MIC (Escherichia coli [2]): 2 µg/mL | MIC (Escherichia coli [3]): 1 µg/mL | MIC (Escherichia coli [4]): 2 µg/mL | Km (Klebsiella pneumoniae [5]): 6 µM | kcat (Klebsiella pneumoniae [5]): 42 s⁻¹ | MIC (Klebsiella pneumoniae [6]): 64 µg/mL | MIC (Escherichia coli [7]): 0.5 µg/mL | MIC (Escherichia coli [8]): 0.5 µg/mL | MIC (Escherichia coli [9]): 2 µg/mL | MIC (Escherichia coli [10]): 0.5 µg/mL | MIC (Escherichia coli [11]): 0.5 µg/mL | MIC (Escherichia coli [12]): 1 µg/mL | MIC (Escherichia coli [13]): 0.5 µg/mL

CC1(C)S[C@@H]2[C@H](NC(=O)[C@H](N)c3ccccc3)C(=O)N2[C@H]1C(=O)O [AMPICILLIN]
MIC (Escherichia coli [14]): 1 µg/mL | MIC (Escherichia coli [15]): 8 µg/mL | MIC (Escherichia coli [16]): 8 µg/mL | MIC (Escherichia coli [17]): 1 µg/mL | MIC (Escherichia coli [18]): 4 µg/mL | MIC (Escherichia coli [19]): 8 µg/mL | MIC (Escherichia coli [20]): 8 µg/mL | MIC (Escherichia coli [21]): 8 µg/mL | MIC (Escherichia coli [22]): 8 µg/mL | MIC (Escherichia coli [23]): 8 µg/mL | MIC (Escherichia coli [24]): 4 µg/mL | MIC (Escherichia coli [25]): 16 µg/mL | MIC (Escherichia coli [26]): 64 µg/mL | MIC (Escherichia coli [27]): 32 µg/mL | MIC (Klebsiella pneumoniae [28]): 512 µg/mL (≈ 1470 µM) | MIC (Klebsiella pneumoniae [29]): 32 µg/mL (≈ 91.6 µM) | MIC (Escherichia coli [30]): 512 µg/mL | MIC (Escherichia coli [31]): 4 µg/mL | MIC (Escherichia coli [32]): 4 µg/mL | MIC (Escherichia coli [33]): 8 µg/mL | MIC (Escherichia coli [34]): 16 µg/mL
